Assay results reported in ChEMBL document CHEMBL3352181, “Novel phenyl and pyridyl substituted derivatives of isoindolines: Synthesis, antitumor activity and DNA binding features” (Eur J Med Chem, 2014).
pIC50: −log10 of the molar value. Active and inactive are the calls of the source. The rule behind the calls is not given here.

Assays:
[1] = tested on: HeLa; test: Antiproliferative activity against human HeLa cells assessed as inhibition of cell proliferation after 72 hrs by MTT assay; type: functional, cell-based
How it was run: (§1)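 Cells grown as monolayers in DMEM with 10% FBS, 2 mM L-glutamine, penicillin/streptomycin, 37 °C, 5% CO2. Seeded at 5000/well on day 0. Compounds added after 24 h as five serial dilutions (0,01 to 100 µM), DMSO ≤0.1%, then 72 h. MTT read-out converted to percentage growth. IC50 by linear regression; quadruplicates in three experiments.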

[2] = tested on: BJ; test: Antiproliferative activity against human BJ cells assessed as inhibition of cell proliferation after 72 hrs by MTT assay; type: cell-based; settings: for inhibition (INH): human; how it was run: as §1
[3] = (§2) Antiproliferative activity against human SW620 cells assessed as inhibition of cell proliferation after 72 hrs by MTT assay; type: functional, cell-based, SW-620; how it was run: as §1
[4] = tested on: MCF7; test: Antiproliferative activity against human MCF7 cells assessed as inhibition of cell proliferation after 72 hrs by MTT assay; type: functional, cell-based; how it was run: as §1
[5] = tested on: HepG2; test: Antiproliferative activity against human HepG2 cells assessed as inhibition of cell proliferation after 72 hrs by MTT assay; type: functional, cell-based; settings: for pIC50: HepG2, 72 h; how it was run: as §1
[6] = tested on: SW-620; test: as §2; type: functional, cell-based; how it was run: as §1
[7] = molecular target: T1, DNA topoisomerase 1 (Homo sapiens) (UniProt P11387); test: Inhibition of human topoisomerase 1 assessed as topoisomerase poison activity by measuring generation of open circular DNA using supercoiled pUC19 DNA at 5 to 50 uM by agarose gel electrophoresis
T1 sequence (whole entry): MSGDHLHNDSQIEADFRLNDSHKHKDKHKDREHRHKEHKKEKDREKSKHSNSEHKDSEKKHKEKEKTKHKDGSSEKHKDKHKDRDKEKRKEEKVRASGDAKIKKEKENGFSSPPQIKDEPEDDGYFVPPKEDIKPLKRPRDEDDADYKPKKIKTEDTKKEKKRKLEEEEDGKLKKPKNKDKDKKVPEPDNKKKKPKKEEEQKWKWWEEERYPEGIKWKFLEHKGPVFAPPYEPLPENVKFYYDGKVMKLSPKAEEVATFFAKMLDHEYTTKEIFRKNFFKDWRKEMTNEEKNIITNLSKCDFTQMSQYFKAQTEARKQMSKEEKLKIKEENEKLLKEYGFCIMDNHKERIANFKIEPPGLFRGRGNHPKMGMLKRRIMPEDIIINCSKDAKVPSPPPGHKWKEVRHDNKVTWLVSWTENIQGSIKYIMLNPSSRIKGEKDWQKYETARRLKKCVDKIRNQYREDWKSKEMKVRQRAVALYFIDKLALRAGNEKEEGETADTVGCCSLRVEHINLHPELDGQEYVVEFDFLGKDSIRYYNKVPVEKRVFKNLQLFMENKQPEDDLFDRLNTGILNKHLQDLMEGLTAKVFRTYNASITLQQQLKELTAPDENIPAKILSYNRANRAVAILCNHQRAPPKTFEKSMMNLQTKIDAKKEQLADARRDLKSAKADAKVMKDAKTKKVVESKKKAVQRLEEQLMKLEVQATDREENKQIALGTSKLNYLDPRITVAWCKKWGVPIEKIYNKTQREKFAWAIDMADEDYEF
How it was run: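 Supercoiled pUC19 plasmid was incubated with human topoisomerase I and graded compound concentrations. Reactions were stopped with SDS and proteinase K. DNA forms were resolved on 1% agarose in TBE (2 h, 120 V), post-stained with ethidium bromide and photographed under UV. Poisoning was read as appearance of nicked DNA, with camptothecin as the positive control.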

[8] = tested on: Calf thymus DNA; test: Binding affinity to calf thymus DNA assessed as change in melting temperature at drug/ base pair ratio of 0.5 by spectrophotometry; type: nucleic-acid assay; settings: Bos taurus
How it was run: (§3)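 CT-DNA absorbance followed at 260 nm from 20 to 100 °C, rising 1 °C per min, in BPE buffer, with or without compound at drug/base-pair ratio 0.25 or 0.5. Tm taken as midpoint of the hyperchromic transition from first-derivative plots. ΔTm is Tm with compound minus Tm of DNA alone.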

[9] = tested on: Nucleic Acid; test: Induction of DNA intercalation in supercoiled pUC19 DNA in presence of human topoisomerase 1 assessed as effect on topoisomerase 1-mediated DNA relaxation at 50 uM by agarose gel electrophoresis; type: nucleic-acid assay; settings: Escherichia coli
How it was run: (§4)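 Supercoiled pUC19 incubated with human topoisomerase I and graded compound concentrations. Stopped with SDS/proteinase K. DNA forms resolved on 1% agarose in TBE, 2 h at 120 V, stained post-run with ethidium bromide and viewed under UV. Camptothecin was the topo I poison control.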

[10] = tested on: Calf thymus DNA; test: Binding affinity to calf thymus DNA at 50 uM circular dichroism spectroscopy; type: nucleic-acid assay; settings: Bos taurus
How it was run: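 CD spectra recorded from 480 to 230 nm, 10 mm path, 20 °C, in BPE buffer. CT-DNA (50 µM) incubated with compound rising from 1 to 60 µM or to 80 µM. Compound without DNA served as the control for intrinsic CD.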

[11] = Binding affinity to pBluescript 265 bp DNA fragment (unknown origin) at 1 to 25 uM incubated for 15 mins by DNase-1 foot printing assay
How it was run: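 265 bp EcoRI/PvuII fragment of pBluescript, 3'-end labelled with α[32P]-dATP, incubated with compound (up to 50 µM) for 15 min at 37 °C, then mildly digested with DNase I. Run on 8% denaturing polyacrylamide/8 M urea gels and imaged by phosphor screen. Base positions assigned against a DMS/piperidine G-track.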

[12] = tested on: Nucleic Acid; test: Induction of DNA intercalation in supercoiled pUC19 DNA in presence of human topoisomerase 1 assessed as effect on topoisomerase 1-mediated DNA relaxation at 5 to 50 uM by agarose gel electrophoresis; type: nucleic-acid assay; settings: Escherichia coli; how it was run: as §4
[13] = tested on: Calf thymus DNA; test: Binding affinity to calf thymus DNA assessed as change in melting temperature at drug/ base pair ratio of 0.25 by spectrophotometry; type: nucleic-acid assay; settings: Bos taurus; how it was run: as §3

Row | SMILES | inhibition (INH) ([2]; bj, 72 h) | pIC50 ([1]; Homo sapiens, HeLa, 72 h) | pIC50 ([2]; Homo sapiens, BJ, 72 h) | pIC50 ([3]; Homo sapiens, SW-620, 72 h) | pIC50 [5] | inhibition [1] | inhibition [6] | inhibition [4] | pIC50 ([4]; Homo sapiens, MCF7, 72 h) | inhibition [5] | inhibition [7] | ΔTm [8] | further results
1 | Cl.Nc1ccc(/N=C2\c3ccccc3CN2c2ccc(N)cc2)cc1 | Dose-dependent effect |  |  |  |  |  |  |  |  |  |  |  | pIC50 ([1]; hela): 4.20; pIC50 ([2]; bj): 4.09; pIC50 ([3]; sw-620): 4.29; pIC50 ([4]; mcf7): 6.14
2 | Nc1ccc(/N=C2\c3ccccc3CN2c2ccc(N)cc2)cc1 [listing 1 of 2 here] | Dose-dependent effect | < 4.00 | < 4.00 | < 4.00 | < 4.00 |  |  |  |  |  |  |  | pIC50 ([4]; mcf7): 7.30
3 | CN(C)c1ccc(/N=C2\c3ccccc3CN2c2ccc(N(C)C)cc2)cc1 | Dose-dependent effect | 4.03 | < 4.00 | < 4.00 | 4.08 | Dose-dependent effect | Dose-dependent effect | Dose-dependent effect | 5.05 | Dose-dependent effect |  |  | 
4 | Nc1ccc(/N=C2\c3ccccc3CN2c2ccc(N)nc2)cn1 | Dose-dependent effect | < 4.00 | < 4.00 | < 4.00 | 4.05 | Dose-dependent effect | Dose-dependent effect | Dose-dependent effect | 4.09 | Dose-dependent effect |  |  | 
5 | Cc1ccnc(/N=C2\c3ccccc3CN2c2cc(C)ccn2)c1 | Dose-dependent effect | 4.01 | 4.10 | < 4.00 | 4.36 | Dose-dependent effect | Dose-dependent effect | Dose-dependent effect | 6.15 | Dose-dependent effect | inactive | 0 °C | Activity [9]: Active
6 | Cl.c1ccc2c(c1)CN(c1ccc(C3=NCCN3)cc1)/C2=N/c1ccc(C2=NCCN2)cc1 | Dose-dependent effect | 4.11 | 5.06 | < 4.00 | 4.08 | Dose-dependent effect | Dose-dependent effect | Dose-dependent effect | 4.70 | Dose-dependent effect | inactive | 19.6 °C | Activity [10]: Active; Activity [11]: inactive; Activity [12]: Active; ΔTm [13]: 16 °C
7 | Cl.N=C(N)c1ccc(/N=C2\c3ccccc3CN2c2ccc(C(=N)N)nc2)cn1 | Dose-dependent effect | 4.16 | < 4.00 | < 4.00 | 4.47 | Dose-dependent effect | Dose-dependent effect | Dose-dependent effect | 4.38 | Dose-dependent effect | inactive | 14.6 °C | Activity [10]: Active; Activity [12]: Active; ΔTm [13]: 8.8 °C
8 | N#Cc1ccc(/N=C2\c3ccccc3CN2c2ccc(C#N)nc2)cn1 | Dose-dependent effect | 5.35 | 5.05 | 4.08 | 5.26 | Dose-dependent effect | Dose-dependent effect | Dose-dependent effect | 4.39 | Dose-dependent effect |  |  | 
9 | Nc1ccc(/N=C2\c3ccccc3CN2c2ccc(N)cc2)cc1 [listing 2 of 2 here] |  |  |  |  |  | Dose-dependent effect | Dose-dependent effect | Dose-dependent effect |  | Dose-dependent effect | inactive | 0 °C | Activity [12]: inactive
10 | CC(C)NC(=N)c1ccc(N2Cc3ccccc3C2=O)nc1.Cl | Dose-dependent effect | < 4.00 | 4.74 | 4.10 | 4.29 | Dose-dependent effect | Dose-dependent effect | Dose-dependent effect | 5.19 | Dose-dependent effect |  |  | 
11 | Cl.N=C(N)c1ccc(N2Cc3ccccc3C2=O)nc1 | Dose-dependent effect | 4.22 | 4.80 | 4.35 | 4.39 | Dose-dependent effect | Dose-dependent effect | Dose-dependent effect | 4.45 | Dose-dependent effect |  |  | 
12 | CC(C)NC(=N)c1ccc(/N=C2\c3ccccc3CN2c2ccc(C(=N)NC(C)C)cn2)nc1.Cl | Dose-dependent effect | < 4.00 | < 4.00 | < 4.00 | < 4.00 | Dose-dependent effect | Dose-dependent effect | Dose-dependent effect | < 4.00 | Dose-dependent effect | inactive | 4.4 °C | Activity [10]: inactive
13 | CC(=O)Nc1ccc(/N=C2\c3ccccc3CN2c2ccc(NC(C)=O)nc2)cn1 | Dose-dependent effect | < 4.00 | < 4.00 | < 4.00 | 4.52 | Dose-dependent effect | Dose-dependent effect | Dose-dependent effect | 4.80 | Dose-dependent effect | inactive | 0 °C | Activity [12]: inactive
14 | CC(=O)Nc1ccc(/N=C2\c3ccccc3CN2c2ccc(NC(C)=O)cc2)cc1 | Dose-dependent effect | < 4.00 | 4.03 | < 4.00 | 4.15 | Dose-dependent effect | Dose-dependent effect | Dose-dependent effect | 4.42 | Dose-dependent effect |  |  | 
